Results taken from publication PMC7381488 (EBioMedicine, 2020).
Entries after “also recorded” stand apart in the source; their conditions may differ. Read-outs that look alike come from different tables or passages of the source.

Assays:
[1] = type: in vivo, rhesus macaques; conditions: 30 mg/kg EVG + 30 mg/kg COBI vs 50 mg/kg EVG alone, macaques
[2] = Drug concentrations in rectal tissues of macaques 24h after oral dosing; type: in vivo; conditions: for rectal tissue concentration, macaques compared with humans: p=0•43 (EVG), p=0•073 (FTC), p=1 (TFV)
Procedure, shortened: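 Macaques received one oral gavage solution (20 mg/kg FTC, 1•5 mg/kg TAF, 30 mg/kg EVG, 30 mg/kg COBI) in 65% PEG 400/20% TPGS/15% phosphate buffer pH 8. Mucosal biopsies were taken about 5-6 cm above the anal aperture 24 h post-dose: FTC/EVG in 12 animals, TFV-DP/FTC-TP in 4. Analysis was by HPLC-MS/MS or LC-MS-MS. Median biopsy weight was 0•037 g. Comparison with humans used the Wilcoxon rank sum test.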

[3] = macaques, cited from earlier work
[4] = Intracellular TFV-DP and FTC-TP in PBMCs of macaques after a single oral dose; type: in vivo; conditions: for peak intracellular concentration in PBMCs: macaques n=4, 20 mg/kg FTC, 1•5 mg/kg TAF, 30 mg/kg EVG/COBI oral, at 24h, median [range]; for time of peak in PBMCs: macaques, single oral dose
Procedure, shortened: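 Four macaques were gavaged once with FTC 20 mg/kg, TAF 1•5 mg/kg, EVG 30 mg/kg and COBI 30 mg/kg in PEG 400/TPGS/phosphate buffer vehicle. PBMCs were sampled over time and lysed in cold 80% methanol, then stored at -80C. TFV-DP and FTC-TP were measured by LC-MS-MS, with LLOQs of 100 and 500 fmol/sample respectively.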

[5] = type: in vivo, humans; conditions: for peak intracellular concentration in PBMCs: humans n=7, single Genvoya tablet (200 mg FTC/10 mg TAF/150 mg EVG/150 mg COBI), at 4h, median [range]; for time of peak in PBMCs: humans, single Genvoya tablet
Procedure, shortened: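 Seven HIV-negative men took a single oral tablet (200 mg FTC/10 mg TAF/150 mg EVG/150 mg COBI), with PBMCs collected at each time point. Cells were lysed in cold 80% methanol and stored at -80C. TFV-DP and FTC-TP were quantified by LC-MS-MS, with LLOQ 100 fmol/sample for TFV-DP and 500 fmol/sample for FTC-TP.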

[6] = Drug concentrations in rectal tissues of humans 24h after a single tablet; type: in vivo
Procedure, shortened: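 Seven HIV-negative men aged 18-49 each took one observed oral tablet (200 mg FTC/10 mg TAF/150 mg EVG/150 mg COBI). Rectal biopsies were taken 24 h later. TFV, FTC and EVG were measured by HPLC-MS/MS against a 0•5-2000 ng/mL human-plasma standard curve (LLOQ 10 ng/mL). Intracellular TFV-DP and FTC-TP were measured by LC-MS-MS. Median biopsy weight for extracellular drugs was 0•020 g.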

[7] = type: in vivo, macaques
Procedure, shortened: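 PEP arms were dosed by oral gavage at +2h (n=5), +6h (n=6), +24h (n=6) or +24h/+48h (n=6) after rectal SHIV162P3 exposure. Dosing and challenge recurred every two weeks for up to 8 exposures. PBMC TFV-DP and FTC-TP were measured at each subsequent challenge, 2 weeks after dosing, and reported as medians. Values below LLOQ were set to 10 fmol/10^6 cells.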

virus = conditions: added between 6 and 10 h after virus exposure; cited from earlier work

SMILES: COc1cc2c(cc1Cc1cccc(Cl)c1F)c(=O)c(C(=O)O)cn2[C@H](CO)C(C)C [EVG, elvitegravir]
- increase of plasma Cmax and AUC0-24h by co-administration of COBI [1]: about 4 fold
- rectal tissue concentration, macaques compared with humans ([2]; 24h after dosing): similar
- plasma AUC0-24h of EVG without a booster ([3]; 50 mg/kg EVG oral, no COBI): 4000 ngxh/ml
- plasma Cmax of EVG without a booster ([3]; 50 mg/kg EVG oral, no COBI): 280 ng/mL
- time in secretions above the protein-adjusted 95% inhibition concentration ([3]; single oral dose, rectal and vaginal secretions): > 48 h
- EVG concentration in rectal secretions relative to plasma ([3]; single oral dose): 694 fold
- EVG concentration in vaginal secretions relative to plasma ([3]; single oral dose): 114 fold

SMILES: Nc1nc(=O)n([C@@H]2CS[C@H](CO)O2)cc1F [FTC, emtricitabine]
- rectal tissue concentration, macaques compared with humans ([2]; 24h after dosing): similar

SMILES: Nc1nc(=O)n([C@@H]2CS[C@H](COP(=O)(O)OP(=O)(O)OP(=O)(O)O)O2)cc1F [FTC-TP]
- peak intracellular concentration in PBMCs [4]: 1737 [1153–3523] fmols/10^6 cells
- time of peak in PBMCs [4]: 24 h
- peak intracellular concentration in PBMCs [5]: 4215 [3630–7,150] fmols/10^6 cells
- time of peak in PBMCs [5]: 4 h
- detection in rectal tissue ([2]; macaques, 24h after dosing): mostly undetectable
- detection in rectal tissue ([6]; 24h after dosing): mostly undetectable
- residual level in PBMCs at the time of virus challenges ([7]; PEP arms): did not detect any residual FTC-TP

SMILES: Cc1nnc(C(=O)NC(C)(C)c2nc(C(=O)NCc3ccc(F)cc3)c(O)c(=O)n2C)o1 [RAL, raltegravir]
- post-infection inhibition in culture (virus): high post-infection inhibition

SMILES: C[C@@H](Cn1cnc2c(N)ncnc21)OCP(=O)(O)OP(=O)(O)OP(=O)(O)O [TFV-DP]
- peak intracellular concentration in PBMCs [4]: 746 [509–1828] fmols/10^6 cells
- time of peak in PBMCs [4]: 24 h
- peak intracellular concentration in PBMCs [5]: 299 [121–523] fmols/10^6 cells
- time of peak in PBMCs [5]: 4 h
- median intracellular level in rectal tissue ([2]; macaques, 24h after single oral dose): 10,600 fmols/mg
- median intracellular level in rectal tissue ([6]; 24h after single Genvoya tablet): 17,100 fmols/mg of tissue
- median residual level in PBMCs at time of SHIV challenge ([7]; +2h arm): < LLOQ; also recorded: below the limit of detection
- median residual level in PBMCs at time of SHIV challenge ([7]; +6h arm): < LLOQ; also recorded: below the limit of detection

SMILES: C[C@H](Cn1cnc2c(N)ncnc21)OCP(=O)(O)O [TFV, tenofovir]
- rectal tissue concentration, macaques compared with humans ([2]; 24h after dosing): similar
